Data: ChEMBL document CHEMBL4513216, “Probing the Open Global Health Chemical Diversity Library for Multistage-Active Starting Points for Next-Generation Antimalarials” (ACS Infect Dis, 2020)

Assay: Toxicity liver stage against HepG2, at 10uM
Assay type: cell-based
Set-up: test concentration 10 uM, cell line HepG2-A16-CD81EGFP
Conditions: human, HepG2-A16-CD81EGFP cells; read-out: INHIBITION
Outline: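 Uninfected HepG2-A16-CD81EGFP cells, 3 × 10^3 per well, 1536-well, plated on prespotted compound at 10 μM final, parasite-free screening media added to match infected plates; puromycin 10 μM positive, DMSO 0.5% negative; run in parallel with 48 h PbLuc assay at 37 °C, 5% CO2; viability by CellTiter-Glo luminescence, normalized to controls.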

SMILES | cytotoxicity at 10 µM [%]
Cc1nc(NC(=O)c2c(-n3cnnn3)sc(C)c2C)sc1C | 2.13
Cc1cc(C)nc(-n2nc(C)c3c2NC(=O)CSC3c2cnn(C)c2)n1 (stereo unspecified) | -36.5
CC(C)Cn1ccc2c(NC(=O)c3n[nH]c4c3CCC4)cccc21 | 7.33
Cc1cc(NC(=O)C(C)C)n(-c2nc(C)c(C)c(=O)[nH]2)n1 | 43.1
Cc1cc(C(=O)N2CCN(c3nc4c(C(C)C)cccc4s3)CC2)no1 | 16.7
CCc1c(C)nc(-n2nc(C3CC3)cc2NC(C)=O)[nH]c1=O | 30.3
O=C1[C@H]2CN(C3CCOCC3)C[C@H]2CN1Cc1cccnc1 | -127
O=C(c1cnccn1)N1C[C@@H]2[C@@H](C1)OCC(=O)N2CC1CCCC1 | 1.58
O=C1CSC(c2ccc(O)cc2)c2sccc2N1 (stereo unspecified) | 5.31
O=c1[nH]c2nc(NCC3CCCO3)ncc2c(=O)n1-c1ccc(F)cc1 (stereo unspecified) | -5.89
CCN(CC)c1nc(Nc2cccc(C(C)O)c2)nc2ccccc12 (stereo unspecified) | 37.6
CCCNc1cc(-c2c[nH]nc2C2CCN(C(=O)C3CCC3)C2)ccn1 (stereo unspecified) | 82
CN1CCCC1c1cccc(Cc2ccc(F)cc2)n1 (stereo unspecified) | 4.3
CCNC(=O)Nc1ccc(N2CCC(OC)CC2)c(C(F)(F)F)c1 | 20.4
COc1ccc2c(c1)CCCN2C(=O)c1cccc(N(C)C)c1 | 62.8
CCCOc1cccc(OCc2ccon2)c1 | -4.9
COc1cccc(C(CO)NC(=O)NC(C)C)c1 (stereo unspecified) | 10.5
CC(C)(C)C(=O)NCC(=O)NCC1CCCS1 (stereo unspecified) | 3.46
COc1c(C2CCCN2CC(=O)N(C)Cc2ccco2)c(C)nn1C (stereo unspecified) | -3.13
Cc1noc(C)c1CN(C)Cc1csc(-c2ccc(C(C)C)cc2)n1 | 54.8
CCCn1nc2c(cc1=O)CN(c1ncnc3sccc13)CC2 | 49.4
COc1ccc(CN(Cc2cc(C)no2)C2CC2)cc1 | -3.71
COCCCSc1ccc(NCc2scnc2C)cc1 | 55.3

SMILES | cytotoxicity at 10 µM [%]
CC(C)c1ccc(OCCNC(=O)c2ccoc2)cc1 | -1.92
Cc1ncsc1C(=O)OCC1CCN(c2ccccc2)C1 (stereo unspecified) | 27.5
Cc1ccc(NCc2ccc(C#N)cc2)c(CN(C)C)c1 | -3.07
Fc1cc(CN2CCOC3(CCOCC3)C2)ccc1OC(F)F | -11.9
CCc1nc(C)c(C(=O)NCCNc2ncnc3sccc23)s1 | 41.1
O=C(NC1CC1)C1CCN(c2cccc(C(F)(F)F)n2)CC1 | 5.17
OC(CN1CCN(CC2CCCCC2)CC1)c1ccccc1 (stereo unspecified) | 1.53
CC1CCN(C(=O)C2CCCN(C(=O)Nc3ccccn3)C2)CC1 (stereo unspecified) | -2.98
COCc1nc2cc(NCc3ccc(CO)o3)ccc2o1 | -16.2
Cc1cc(NC(=O)C2CN(Cc3ccccc3)CCO2)ccn1 (stereo unspecified) | 54.9
COC(=O)C(C)(C)NC(=O)c1cnc(Cc2ccc(F)cc2)s1 | -0.538
Cc1cc(S(=O)(=O)N2CCCN3CCCC3C2)ccc1F (stereo unspecified) | 17
Cc1nnc(NCC2(c3ccccc3)CCC2)c(C#N)c1C | 19.9
CC(C)(C)n1ncc2c1CCCC2NCc1ccc2c(c1)OCCO2 (stereo unspecified) | 1.7
CCc1nc(CN2CCCN(c3ncnc4sccc34)CC2)no1 | 59.9
CCCNC(=O)CNc1ccc2c(c1)N(C(=O)OC(C)(C)C)CCC2 | 13
CC(C)CN1CCC(NC(=O)c2ccc(Cl)cc2Cl)CC1 | -8.33
CCC(CNC(=O)NC1CCN(C)CC1)Oc1ccccc1Cl (stereo unspecified) | 5.47
Cc1cc(S(=O)(=O)Nc2onc(C)c2C)sc1C | 5.54
CN(Cc1ccccn1)C(CO)c1cccc(Br)c1 (stereo unspecified) | -6.12
Cc1ccc(SC2CCCC2)c(C(=O)NCCO)c1 | -45.3
O=C(Cn1cnc2ccccc2c1=O)Nc1cc(C2CC2)n[nH]1 | 49.4
c1ccc2c(NCC3(N4CCOCC4)CCSC3)ncnc2c1 (stereo unspecified) | 57

SMILES | cytotoxicity at 10 µM [%]
O=C(CCCn1ccnc1)NC1CCCN(c2ccccc2Cl)C1 (stereo unspecified) | 4.86
N#Cc1ccc(CN(CC(N)=O)C2CCCC2)c(Br)c1 | 30.1
Cc1nc(CN2CCCC(Nc3ncnc4ccccc34)C2)no1 (stereo unspecified) | 50
COc1ccc(-c2nc(CN3CC(n4cc(C)cn4)C3)no2)cc1 | -14.9
COc1cc(N2CCC3(CCN(Cc4cccnc4)C3=O)C2)ncn1 (stereo unspecified) | -107
O=S(=O)(c1ccccc1)N1CCC2(CCCN2Cc2ccc(Cl)cc2)C1 (stereo unspecified) | -66.3
COc1ccc2[nH]cc(-c3ccnc(NC4CCCC4)n3)c2c1 | -6.33
c1cc(-c2c[nH]nc2C2CCCCC2)nc(N2CCCCCC2)n1 | 8.07
O=c1[nH]c(NCc2cccc(OC(F)F)c2)nc2c1CCNC2 | 2.47
OC1(CN2CCC(Oc3cccc(C(F)(F)F)c3)CC2)CCNC1 (stereo unspecified) | 1.05
O=C(O)C1CC2(CCN(c3nccc4ccccc34)CC2)CN1 (stereo unspecified) | -2.65
c1ccc(-c2cnn3cc(CN4CCC5(CCO5)CC4)cnc23)cc1 | 1.64
CCc1cc(N2CCC(n3cc(C(=O)NC4CC4)nn3)CC2)ncn1 | 27.7
CC1(c2ccccc2)CCCN(Cc2cncn2C2CCCC2)C1 (stereo unspecified) | 16.3
Clc1ccccc1-c1cc(CNc2ncnc3c2CCNCC3)no1 | 24.6
CCO[C@H]1C[C@@H](O)C12CCN(C(=O)CC(F)(F)F)CC2 | -6.36
CC(C)CN1CCCC1c1ccc(C(=O)Nc2cccnc2)s1 (stereo unspecified) | -6.79
Cc1cc(CN2CCCC2)cc(Oc2nc(C)cnc2C)c1 | -2.54
O=C(NCc1nc(NC2CCCC2)c2cc(Cl)ccc2n1)c1ccoc1 | -2.99
N[C@@H]1c2ccccc2C2(CCN(c3ncccc3C(F)(F)F)CC2)[C@H]1O | 0.106
c1ccc(OCCNc2ncnc3sc4c(c23)CCNC4)cc1 | 45.4
Cc1ccc(-c2cc(CNc3ncnc4c3CCNCC4)no2)cc1 | 13
COc1ccccc1CCN[C@@H]1c2ccccc2C2(CCNCC2)[C@H]1O | 5.79

SMILES | cytotoxicity at 10 µM [%]
O=C(NC1CC1)c1ccnc(N2CCOC(c3ccc(Cl)c(Cl)c3)C2)c1 (stereo unspecified) | 14
O=C(O)c1cccnc1CN(Cc1ccsc1)C1CC1 | 3.7
CC(C)c1nccn1Cc1cc(C(=O)NCC(F)(F)F)n[nH]1 | 3.73
COc1ccc(-c2cc(CNc3ncnc4c3CCNCC4)no2)cc1 | 13.1
CC(C)(CO)Nc1ccc(-c2nc(-c3ccccc3F)no2)cn1 | 9.62
COc1ccc(C(=O)C2CCCN(c3cc(OC)ncn3)C2)c(C)c1 (stereo unspecified) | 48
CC(Nc1ncnc2c1CCNC2)c1ccc2c(c1)CCCC2 (stereo unspecified) | 42
CC(C)=CCC1(CO)CCCN(S(=O)(=O)N2CCCC2)C1 (stereo unspecified) | -3.38
Cc1cc(NC(=O)c2ccc(CN3CC[C@H](O)C3)cc2)ccc1F | 4.5
CCOC(=O)N1CCN(c2nc(CCN)nc3sc(C)c(C)c23)CC1 | -43.4
Clc1ccc2nc(N3CCC(NCCCC4CCOC4)CC3)sc2c1 (stereo unspecified) | 4.1
Cc1cc(O)ccc1-c1cc(-c2cnn(C)c2C2CC2)c(C#N)c(N)n1 | 40.2
Fc1ccccc1OC1CCN(CCn2cc3ccccc3n2)CC1 | 9.25
COc1cccc(-c2noc3c2CN(c2ncnc4c2CCC4)CC3)c1 | 51
O=C1NCCN1C1CCN(Cc2nc(-c3ccc(F)cc3)no2)CC1 | 44.1
COc1ccc(-c2noc(CN3CC(n4cc(C)cn4)C3)n2)cc1 | -5.97
COc1ccc(OCCN2CCC(N3CCNC3=O)CC2)cc1 | 29.5
Cc1cc(C(=O)N2CCc3nnc(N)cc3C2)c(C)n1-c1ccccc1 | 0.591
CCOc1ncccc1NC(=O)N1CCN(c2cccc(C)c2C)CC1 | 81.2
CC(C)c1n[nH]c(C(=O)Nc2ccnn2C(C)C)c1Br | 13.8
NC1CCc2nc(-c3ccncc3)nc(Nc3cccc(F)c3)c2C1 (stereo unspecified) | 26.4
Cc1noc(C)c1CN1CCn2cc(CNc3ccccn3)nc2C1 | -1.38
COCC1CN(Cc2ccc(OC)cc2)Cc2nn(C)cc21 (stereo unspecified) | 0.976

SMILES | cytotoxicity at 10 µM [%]
Cc1noc(C)c1CN1C[C@@H]2CC(F)(F)C[C@@H]2C1 | -2.58
Cc1cccc(CNC(Cc2ccsc2)c2nc(C)c(C)s2)n1 (stereo unspecified) | -0.52
O=C(Nc1ccccc1)c1ccc2c(c1)C1(CCCCC1)CN2 | -31.5
Clc1cccc(C[C@@H]2NCCC[C@@H]2Nc2cccc(Cl)c2)c1 | 86
COc1cccc(CN(Cc2ccco2)Cc2[nH]cnc2C)c1 | 3.77
Cc1ccc(-c2ccc(C3CNCCO3)nc2)cc1 (stereo unspecified) | -5.3
Cc1noc(C)c1CN1CCc2ncnc(-c3ccncc3)c2CC1 | -87
Cn1ncc2c1CCCC2NCc1cccc(C(F)(F)F)c1 (stereo unspecified) | -8.25
CC(C)NC(=O)N1CCc2onc(C(=O)NCCN(C)C)c2C1 | 0.0529
Fc1ccc2c(c1)C1(CCNCC1)CC2NC1CC1 (stereo unspecified) | -117
CN1C(=O)C2(CCN(CC3CCC3)C2)c2ccccc21 (stereo unspecified) | -71.3
O=C([C@H]1C[C@@H]2CCN(c3cccc(F)c3)C[C@H]2O1)N1CCCC1 | 1.99
Cc1ccc(N2CC[C@H]3O[C@@H](C(=O)N4CCCO4)CC[C@H]32)nn1 | 0.908
O=c1c2sccc2nc2n1CCN(Cc1ccccc1C(F)(F)F)CC2 | -9.31
O=C(CC1CC1)NC[C@]12COC[C@H]1CN(c1ncccn1)C2 | -142
O=C(NCCN1CCOCC1)c1ccnn1-c1ccc2ccccn12 | 10.9
COCCN1CCCCC12CC(=O)N(c1ccccc1OC)C2 (stereo unspecified) | -92.6
FC1(F)CCN(Cc2cccnc2)CC12CCN(c1ccccc1)C2 (stereo unspecified) | -84.5
Cc1ccccc1SC1CCN(C(=O)C2[C@H]3CNC[C@@H]23)CC1 (stereo partly specified) | -10.1
